Consider one compound from publication PMC9301648 (ACS Omega, 2022).

Data set [1] in a line: cytotoxicity toward MRC5 cells, same conditions without virus infection. Conditions: human. The format is cell-based. Put shortly: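 Run in parallel with the antiviral CPE assay under identical conditions without virus infection. MRC5 cells were seeded at 20,000 cells/well and cultured overnight at 37 °C, 5% CO₂. Test compound diluted in assay medium was added; final DMSO 0.5%. Viability was read by CellTiter Glo. Single-point at 25 μM; CC50 by four-parameter log(inhibitor) vs response variable-slope regression.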

The subject of data set [2] is human coronavirus (HCoV) 229E. Nature of the data set: cytopathic effect. Type of data set: cell-based. The following applies: unidentified human coronavirus, MRC5, read-out: normalized inhibition % (25 μM). An outline of the steps: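 MRC5 cells were seeded at 20,000 cells/well and grown overnight at 37 °C, 5% CO₂. Test compound diluted in assay medium was added, then HCoV 229E diluted in assay medium; final DMSO 0.5%. CPE was read by CellTiter Glo. Protection at each concentration was normalized to virus-only control. Screen at 25 μM; EC50 from full dose–response by four-parameter variable-slope nonlinear regression.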
For orientation: Damage to the host cells serves as the signal in cytopathic effect assays.

By inhibition is commonly meant the drop in the measured response relative to a control, in per cent.

Regarding `CC(=O)OC[C@@]1(C)[C@H]2CC[C@@H]3CN(CCC(C)C)[C@@H](C4=CCOC4=O)C[C@H]3[C@]2(C)CC[C@H]1OC(C)=O` [4v, ((2R,4aS,6aS,7R,8R,10aS,10bR)-8-Acetoxy-3-isopentyl-7,10a-dimethyl-2-(2-oxo-2,5-dihydrofuran-3-yl)tetradecahydrobenzo[f]isoquinolin-7-yl)methyl Acetate], the cytotoxicity at 3 days, 25 µM in data set [1] was determined as 3.2%. For the same compound, the inhibition at 25 µM in data set [2] is 102%.
